Assay results: ChEMBL document CHEMBL4043093, “2-Oxo-3, 4-dihydropyrimido[4, 5-d]pyrimidinyl derivatives as new irreversible pan fibroblast growth factor receptor (FGFR) inhibitors” (Eur J Med Chem, 2017)

Tests used:
[1] = biological target: AP2-associated protein kinase 1 (Homo sapiens) (UniProt Q2M2I8); experiment: Inhibition of human wild-type AAK1 (G25 to L333 residues) expressed in Escherichia coli BL21 assessed as residual activity at 1000 nM after 30 mins by Kinomescan method relative to control
Summary of the method: (§1)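 Single-point screen at a fixed 1 µM, run within a 456-kinase DiscoveRx KINOMEscan panel. Each kinase's read-out is Percent Control, i.e. signal relative to a control without compound. Hits were scored by a Percent Control < 35 cut-off, and an S(35) selectivity score was calculated across the non-mutant kinases.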

[2] = test system: Tyrosine-protein kinase ABL1 (Homo sapiens), P00519 [F317L]; experiment: Inhibition of human phosphorylated ABL1 F317L mutant (S229 to K512 residues) expressed in HEK293 cells assessed as residual activity at 1000 nM after 30 mins by Kinomescan method relative to control; assay type: cell-based; summary of the method: as §1
[3] = biological target: Activin receptor type-1B (Homo sapiens) (UniProt P36896); experiment: Inhibition of wild-type human ACVR1B (S187 to I505 residues) expressed in Escherichia coli BL21 assessed as residual activity at 1000 nM after 30 mins by Kinomescan method relative to control; summary of the method: as §1
[4] = biological target: NUAK family SNF1-like kinase 1 (Homo sapiens) (UniProt O60285); experiment: Inhibition of wild-type human partial length ARK5 (E25 to I332 residues) expressed in Escherichia coli BL21 assessed as residual activity at 1000 nM after 30 mins by Kinomescan method relative to control
[5] = biological target: Calcium/calmodulin-dependent protein kinase type 1G (Homo sapiens) (UniProt Q96NX5); experiment: Inhibition of wild-type human partial length CAMK1G (M1 to A342 residues) expressed in Escherichia coli BL21 assessed as residual activity at 1000 nM after 30 mins by Kinomescan method relative to control
[6] = biological target: Cyclin-dependent kinase 3 (Homo sapiens) (UniProt Q00526); experiment: Inhibition of wild-type human full length CDK3 (M1 to H305 residues) expressed in Escherichia coli BL21 assessed as residual activity at 1000 nM after 30 mins by Kinomescan method relative to control; summary of the method: as §1
[7] = biological target: Ephrin type-A receptor 5 (Homo sapiens) (UniProt P54756); experiment: Inhibition of wild-type human partial length EPHA5 (T627 to V930 residues) expressed in Escherichia coli BL21 assessed as residual activity at 1000 nM after 30 mins by Kinomescan method relative to control
[8] = biological target: Mitogen-activated protein kinase 1 (Homo sapiens) (UniProt P28482); experiment: Inhibition of wild-type human full length ERK2 (M1 to S360 residues) expressed in Escherichia coli BL21 assessed as residual activity at 1000 nM after 30 mins by Kinomescan method relative to control
Summary of the method: (§2)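 Single-concentration screen at 1 µM across a 456-kinase KINOMEscan panel. The read-out is Percent Control for each kinase.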

Homo sapiens = species: Homo sapiens; experiment: Inhibition of human partial length FLT3 ITD mutant expressed in Escherichia coli BL21 assessed as residual activity at 1000 nM after 30 mins by Kinomescan method relative to control
Summary of the method: (§3)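 KINOMEscan binding panel of 456 kinases, with the test compound at a single concentration of 1 µM. Read-out is Percent Control.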

[9] = biological target: Receptor-type tyrosine-protein kinase FLT3 (Homo sapiens) (UniProt P36888); experiment: Inhibition of wild-type human partial length autoinhibited FLT3 (H564 to Y969 residues) expressed in HEK293 cells assessed as residual activity at 1000 nM after 30 mins by Kinomescan method relative to control; assay type: cell-based
[10] = biological target: Vascular endothelial growth factor receptor 3 (Homo sapiens) (UniProt P35916); experiment: Inhibition of wild-type human partial length FLT4 (E821 to E1196 residues) expressed in Escherichia coli BL21 assessed as residual activity at 1000 nM after 30 mins by Kinomescan method relative to control
[11] = test system: Mast/stem cell growth factor receptor Kit (Homo sapiens), P10721 [V559D,V654A]; experiment: Inhibition of human partial length KIT V559D/V654A double mutant (Y545 to D952 residues) expressed in Escherichia coli BL21 assessed as residual activity at 1000 nM after 30 mins by Kinomescan method relative to control; summary of the method: as §3
[12] = biological target: LIM domain kinase 1 (Homo sapiens) (UniProt P53667); experiment: Inhibition of wild-type human full length LIMK1 (M1 to D647 residues) expressed in Escherichia coli BL21 assessed as residual activity at 1000 nM after 30 mins by Kinomescan method relative to control; summary of the method: as §2
[13] = biological target: Serine/threonine-protein kinase 26 (Homo sapiens) (UniProt Q9P289); experiment: Inhibition of wild-type human full length MST4 (M1 to P416 residues) expressed in HEK293 cells assessed as residual activity at 1000 nM after 30 mins by Kinomescan method relative to control; assay type: cell-based; summary of the method: as §2
[14] = biological target: Myosin light chain kinase, smooth muscle (Homo sapiens) (UniProt Q15746); experiment: Inhibition of wild-type human full length MYLK (M854 to E1845 residues) expressed in HEK293 cells assessed as residual activity at 1000 nM after 30 mins by Kinomescan method relative to control; assay type: cell-based; summary of the method: as §2
[15] = biological target: Mitogen-activated protein kinase 11 (Homo sapiens) (UniProt Q15759); experiment: Inhibition of wild-type human full length p38-beta (M1 to Q364 residues) expressed in Escherichia coli BL21 assessed as residual activity at 1000 nM after 30 mins by Kinomescan method relative to control
[16] = biological target: PDGFRB (platelet-derived growth factor receptor beta) (Homo sapiens, UniProt P09619); experiment: Inhibition of wild-type human partial length PDGFRB (V582 to Y1009 residues) expressed in Escherichia coli BL21 assessed as residual activity at 1000 nM after 30 mins by Kinomescan method relative to control; details: read-out: Activity
[17] = biological target: RAF proto-oncogene serine/threonine-protein kinase (Homo sapiens) (UniProt P04049); experiment: Inhibition of wild-type human partial length RAF1 (I330 to T640 residues) expressed in Escherichia coli BL21 assessed as residual activity at 1000 nM after 30 mins by Kinomescan method relative to control
[18] = biological target: Ribosomal protein S6 kinase alpha-6 (Homo sapiens) (UniProt Q9UK32); experiment: Inhibition of wild-type human partial length N-terminal RSK4 kinase domain 1 (M1 to E397 residues) expressed in HEK293 cells assessed as residual activity at 1000 nM after 30 mins by Kinomescan method relative to control; assay type: cell-based
[19] = biological target: Tyrosine-protein kinase Tec (Homo sapiens) (UniProt P42680); experiment: Inhibition of wild-type human partial length TEC (L341 to D620 residues) expressed in Escherichia coli BL21 assessed as residual activity at 1000 nM after 30 mins by Kinomescan method relative to control
[20] = biological target: Non-receptor tyrosine-protein kinase TYK2 (Homo sapiens) (UniProt P29597); experiment: Inhibition of wild-type human partial length TYK2 JH2 pseudokinase domain (G556 to D888 residues) expressed in HEK293 cells assessed as residual activity at 1000 nM after 30 mins by Kinomescan method relative to control; assay type: cell-based
Chain of Non-receptor tyrosine-protein kinase TYK2 (Homo sapiens) (P29597 whole entry, the tested form may be a part): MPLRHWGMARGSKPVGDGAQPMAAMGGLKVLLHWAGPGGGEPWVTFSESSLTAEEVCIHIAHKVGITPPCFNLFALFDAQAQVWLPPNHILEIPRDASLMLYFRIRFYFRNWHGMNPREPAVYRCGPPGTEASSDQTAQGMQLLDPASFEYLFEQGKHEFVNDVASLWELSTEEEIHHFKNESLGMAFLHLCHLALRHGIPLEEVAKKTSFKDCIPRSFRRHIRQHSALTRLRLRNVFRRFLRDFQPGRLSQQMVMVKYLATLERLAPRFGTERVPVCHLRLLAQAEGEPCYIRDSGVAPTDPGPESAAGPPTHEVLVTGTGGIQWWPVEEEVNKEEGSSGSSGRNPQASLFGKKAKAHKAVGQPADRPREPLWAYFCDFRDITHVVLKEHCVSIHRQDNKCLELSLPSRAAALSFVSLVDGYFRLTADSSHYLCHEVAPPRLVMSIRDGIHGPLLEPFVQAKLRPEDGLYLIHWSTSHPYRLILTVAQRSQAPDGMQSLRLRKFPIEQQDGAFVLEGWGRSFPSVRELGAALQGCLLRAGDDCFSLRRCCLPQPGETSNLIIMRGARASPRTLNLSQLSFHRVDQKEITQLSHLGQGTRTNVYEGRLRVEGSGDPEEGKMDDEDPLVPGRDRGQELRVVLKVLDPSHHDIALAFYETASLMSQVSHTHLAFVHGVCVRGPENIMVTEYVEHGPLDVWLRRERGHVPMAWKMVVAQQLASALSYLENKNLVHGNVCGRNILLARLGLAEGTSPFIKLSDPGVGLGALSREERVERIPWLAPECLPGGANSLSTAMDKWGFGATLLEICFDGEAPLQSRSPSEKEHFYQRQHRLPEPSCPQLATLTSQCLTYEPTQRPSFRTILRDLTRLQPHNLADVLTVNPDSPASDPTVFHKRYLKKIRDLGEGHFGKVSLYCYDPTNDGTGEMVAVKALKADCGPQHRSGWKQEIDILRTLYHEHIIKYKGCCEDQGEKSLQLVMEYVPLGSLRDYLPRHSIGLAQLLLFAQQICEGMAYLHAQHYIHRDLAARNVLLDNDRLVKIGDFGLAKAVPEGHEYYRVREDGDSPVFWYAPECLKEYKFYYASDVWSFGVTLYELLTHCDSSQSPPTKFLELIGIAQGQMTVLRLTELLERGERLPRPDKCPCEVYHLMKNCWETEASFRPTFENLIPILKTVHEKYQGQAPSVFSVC

Chain of Serine/threonine-protein kinase 26 (Homo sapiens) (Q9P289 2-416 limits assumed): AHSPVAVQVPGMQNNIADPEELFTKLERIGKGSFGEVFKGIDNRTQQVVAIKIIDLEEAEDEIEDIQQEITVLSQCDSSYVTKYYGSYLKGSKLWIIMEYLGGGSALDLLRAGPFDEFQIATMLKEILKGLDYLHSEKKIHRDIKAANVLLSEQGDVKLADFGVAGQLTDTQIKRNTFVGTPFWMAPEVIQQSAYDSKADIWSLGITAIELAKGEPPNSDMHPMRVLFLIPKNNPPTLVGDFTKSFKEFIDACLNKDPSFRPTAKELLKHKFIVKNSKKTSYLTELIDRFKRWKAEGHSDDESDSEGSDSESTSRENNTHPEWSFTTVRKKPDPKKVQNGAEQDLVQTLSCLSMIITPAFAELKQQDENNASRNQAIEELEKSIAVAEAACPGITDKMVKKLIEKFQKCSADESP
Chain of RAF proto-oncogene serine/threonine-protein kinase (Homo sapiens) (P04049 whole entry, the tested form may be a part): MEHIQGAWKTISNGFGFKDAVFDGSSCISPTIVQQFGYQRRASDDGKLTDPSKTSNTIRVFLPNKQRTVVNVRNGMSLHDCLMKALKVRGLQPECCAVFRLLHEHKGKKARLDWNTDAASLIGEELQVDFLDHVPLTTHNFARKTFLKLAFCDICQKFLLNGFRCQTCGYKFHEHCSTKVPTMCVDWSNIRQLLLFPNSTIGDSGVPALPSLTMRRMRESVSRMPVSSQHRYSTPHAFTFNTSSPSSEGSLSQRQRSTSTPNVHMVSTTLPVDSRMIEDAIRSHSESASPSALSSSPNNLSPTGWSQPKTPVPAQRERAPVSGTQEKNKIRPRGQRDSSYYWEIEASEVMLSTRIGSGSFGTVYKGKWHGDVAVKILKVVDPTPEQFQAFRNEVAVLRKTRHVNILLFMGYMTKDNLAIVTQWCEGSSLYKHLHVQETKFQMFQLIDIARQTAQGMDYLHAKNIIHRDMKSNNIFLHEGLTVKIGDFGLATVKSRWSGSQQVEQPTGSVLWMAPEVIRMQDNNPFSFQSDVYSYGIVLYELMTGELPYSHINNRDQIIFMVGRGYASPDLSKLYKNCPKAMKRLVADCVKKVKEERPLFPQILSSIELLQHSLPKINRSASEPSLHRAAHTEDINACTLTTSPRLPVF
Chain of Mast/stem cell growth factor receptor Kit (Homo sapiens), P10721 [V559D,V654A] (P10721 whole entry V559D/V654A, the tested form may be a part): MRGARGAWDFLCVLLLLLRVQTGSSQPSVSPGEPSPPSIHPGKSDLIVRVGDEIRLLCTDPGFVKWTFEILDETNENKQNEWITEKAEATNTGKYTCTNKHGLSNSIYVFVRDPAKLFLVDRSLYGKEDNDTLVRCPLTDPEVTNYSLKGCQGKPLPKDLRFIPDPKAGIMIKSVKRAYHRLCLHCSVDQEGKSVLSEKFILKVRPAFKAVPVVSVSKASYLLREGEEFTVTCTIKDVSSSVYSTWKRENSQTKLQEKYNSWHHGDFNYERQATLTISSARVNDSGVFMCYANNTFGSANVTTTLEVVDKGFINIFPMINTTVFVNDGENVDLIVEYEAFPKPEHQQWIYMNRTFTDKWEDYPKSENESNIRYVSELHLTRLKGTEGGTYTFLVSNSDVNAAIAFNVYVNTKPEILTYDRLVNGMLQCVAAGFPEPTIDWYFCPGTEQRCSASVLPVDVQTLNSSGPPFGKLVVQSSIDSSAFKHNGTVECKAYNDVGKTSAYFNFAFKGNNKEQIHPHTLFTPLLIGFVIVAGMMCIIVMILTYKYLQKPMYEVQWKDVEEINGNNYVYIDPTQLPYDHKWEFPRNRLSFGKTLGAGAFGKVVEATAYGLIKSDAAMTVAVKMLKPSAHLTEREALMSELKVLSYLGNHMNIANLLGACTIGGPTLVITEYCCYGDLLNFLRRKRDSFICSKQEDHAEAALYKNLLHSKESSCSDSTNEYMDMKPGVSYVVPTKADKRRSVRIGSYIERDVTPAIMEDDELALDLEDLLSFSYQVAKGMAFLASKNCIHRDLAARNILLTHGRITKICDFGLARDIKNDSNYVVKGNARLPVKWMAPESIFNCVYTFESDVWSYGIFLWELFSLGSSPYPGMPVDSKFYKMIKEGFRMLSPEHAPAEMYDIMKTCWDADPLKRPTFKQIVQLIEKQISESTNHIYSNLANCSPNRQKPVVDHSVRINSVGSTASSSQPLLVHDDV
Chain of AP2-associated protein kinase 1 (Homo sapiens) (Q2M2I8 whole entry, looked up, the tested form may be a part): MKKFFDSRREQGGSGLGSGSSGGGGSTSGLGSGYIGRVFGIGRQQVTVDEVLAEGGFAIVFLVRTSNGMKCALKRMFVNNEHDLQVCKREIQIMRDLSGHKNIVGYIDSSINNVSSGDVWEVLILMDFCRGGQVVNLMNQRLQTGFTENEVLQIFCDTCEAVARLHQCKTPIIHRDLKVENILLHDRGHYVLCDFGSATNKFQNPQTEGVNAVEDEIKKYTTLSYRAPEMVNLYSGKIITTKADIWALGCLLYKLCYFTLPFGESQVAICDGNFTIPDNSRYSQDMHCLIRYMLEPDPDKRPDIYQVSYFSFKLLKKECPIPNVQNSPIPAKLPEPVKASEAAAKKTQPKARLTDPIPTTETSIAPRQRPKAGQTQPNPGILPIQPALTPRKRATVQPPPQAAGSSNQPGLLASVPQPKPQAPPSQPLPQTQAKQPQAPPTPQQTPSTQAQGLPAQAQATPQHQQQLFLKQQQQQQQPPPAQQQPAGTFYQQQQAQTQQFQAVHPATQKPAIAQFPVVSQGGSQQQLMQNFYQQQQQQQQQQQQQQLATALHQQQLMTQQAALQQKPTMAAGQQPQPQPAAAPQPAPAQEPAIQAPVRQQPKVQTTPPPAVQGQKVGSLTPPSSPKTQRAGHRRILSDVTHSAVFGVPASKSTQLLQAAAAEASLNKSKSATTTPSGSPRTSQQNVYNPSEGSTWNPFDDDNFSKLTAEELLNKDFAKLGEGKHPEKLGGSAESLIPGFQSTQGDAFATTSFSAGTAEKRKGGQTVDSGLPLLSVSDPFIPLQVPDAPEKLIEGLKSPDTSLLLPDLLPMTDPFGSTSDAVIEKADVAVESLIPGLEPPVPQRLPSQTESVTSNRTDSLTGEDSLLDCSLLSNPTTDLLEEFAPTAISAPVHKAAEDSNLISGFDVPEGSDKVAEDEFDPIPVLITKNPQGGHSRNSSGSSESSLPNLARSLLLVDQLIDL
Chain of Mitogen-activated protein kinase 1 (Homo sapiens) (P28482 whole entry, the tested form may be a part): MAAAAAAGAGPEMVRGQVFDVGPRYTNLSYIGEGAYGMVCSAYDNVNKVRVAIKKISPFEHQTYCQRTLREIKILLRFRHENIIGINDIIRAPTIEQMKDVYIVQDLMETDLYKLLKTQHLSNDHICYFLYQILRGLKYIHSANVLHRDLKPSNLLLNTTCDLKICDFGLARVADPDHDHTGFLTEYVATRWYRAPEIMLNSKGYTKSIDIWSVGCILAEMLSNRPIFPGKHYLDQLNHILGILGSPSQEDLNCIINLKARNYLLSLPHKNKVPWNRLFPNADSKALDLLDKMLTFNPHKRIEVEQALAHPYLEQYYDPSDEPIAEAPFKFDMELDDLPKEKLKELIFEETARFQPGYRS
Chain of Mitogen-activated protein kinase 11 (Homo sapiens) (Q15759 whole entry, the tested form may be a part): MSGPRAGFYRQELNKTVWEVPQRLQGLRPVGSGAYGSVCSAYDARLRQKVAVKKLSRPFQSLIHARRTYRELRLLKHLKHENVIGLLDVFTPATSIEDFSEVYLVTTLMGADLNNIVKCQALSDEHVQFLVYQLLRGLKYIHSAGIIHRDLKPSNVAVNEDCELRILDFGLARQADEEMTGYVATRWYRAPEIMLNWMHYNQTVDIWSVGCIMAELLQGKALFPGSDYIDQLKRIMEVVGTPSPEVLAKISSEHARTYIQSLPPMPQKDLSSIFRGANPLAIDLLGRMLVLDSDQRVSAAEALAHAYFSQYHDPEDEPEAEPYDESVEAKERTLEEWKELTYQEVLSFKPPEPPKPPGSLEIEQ

For `COc1cc(OC)c(Cl)c(N2Cc3cnc(Nc4ccc(F)cc4)nc3N(C3CCN(C(=O)/C=C/CN(C)C)CC3)C2=O)c1Cl`, the Activity [1] was 100%, the Activity [2] was 64% and the Activity [3] was 100%. For the same molecule, the Activity [4] was 100%, the Activity [5] was 100% and the Activity [6] was 97%. It also gave an Activity [7] of 100%, an Activity [8] of 100% and an Activity (Homo sapiens) of 78%. The Activity [9] was 100%, the Activity [10] was 2.7% and the Activity [11] was 99%. It also gave an Activity [12] of 100%, an Activity [13] of 69% and an Activity [14] of 100%. For the same molecule, the Activity [15] was 87%, the activity at 0.5 h, 1 µM [16] was 1.5% and the Activity [17] was 96%. For the same molecule, the Activity [18] was 100%, the Activity [19] was 100% and the Activity [20] was 95%.
